Results from ChEMBL document CHEMBL1127388, “Synthesis and structure-activity relationships in a series of antiinflammatory corticosteroid analogues, halomethyl androstane-17 beta-carbothioates and -17 beta-carboselenoates” (1994).

What was measured:
Assay type in all cases: functional
Mus musculus [1] = assay: Topical anti-inflammatory activity relative to fluocinolone acetonide in mice.
Outline: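 Croton oil ear test in mice (22–28 g), nine groups of 10; steroid dissolved in croton oil (2 vol)/EtOH (20)/Et₂O (78), 0.02 mL to inner aspect of both ears; reference doses 0.015, 0.06, 0.25, 1 µg; untreated-oil controls; ears weighed after 6 h; potency from log dose vs ear weight.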

Mus musculus [2] = assay: Systemic corticosteroid activity after topical application relative to fluocinolone acetonide in mice.
Outline: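 Mice (25–30 g), nine groups of 10, given topical steroid in acetone daily for seven consecutive days; reference fluocinolone acetonide daily doses 0.47, 1.9, 7.5 and 30 µg; vehicle controls. Day after last dose, Et₂O vapor stress 1 min, re-anaesthetised with Et₂O; blood of two mice pooled; plasma corticosterone read fluorimetrically; potency from log daily dose vs corticosterone.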

Rattus norvegicus [3] = assay: Topical anti-inflammatory activity relative to fluocinolone acetonide in rats.
Outline: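 Modified Tonelli croton oil ear test: rats (54–70 g), 7 groups of 10; graded steroid doses in croton oil (5 vol)/EtOH (20)/Et₂O (75), 0.04 mL to inner aspect of both ears (reference 0.06, 0.25, 1 µg); control gets unmedicated oil. After 6 h, CO₂ kill, ears weighed separately; relative potency by ANOVA on log dose and ear weight.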

Homo sapiens = species on record: Homo sapiens; assay: Tested for human vasoconstrictor activity relative to fluocinolone acetonide (100)
Rattus norvegicus [4] = assay: Systemic corticosteroid activity after topical application relative to fluocinolone acetonide in rats.
Outline: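 Rats (170–200 g), seven groups of six, fur clipped, ca. 2 cm² dorsal area dosed once daily for seven days with steroid in acetone (0.02 mL; reference 0.5, 2, 8 µg). Day after final dose: Et₂O stress 1 min, 20 min later pentobarbitone i.p., cardiac blood; fluorimetric plasma corticosterone or adrenal weights; potency from log daily dose.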

Compound	Activity (Mus musculus [1])	Activity (Mus musculus [2])	Activity (Rattus norvegicus [3])	Activity (Homo sapiens)	Activity (Rattus norvegicus [4])
CCCC(=O)O[C@]1(C(=O)SCF)[C@H](C)CC2C3C[C@H](F)C4=CC(=O)C=C[C@]4(C)[C@@]3(F)[C@@H](O)C[C@@]21C (stereo partly specified)	55	0.7	55	299	–
C=C1CC2C3CCC4=CC(=O)C=C[C@]4(C)[C@@]3(F)[C@@H](O)C[C@]2(C)[C@@]1(OC(=O)CC)C(=O)SCCl (stereo partly specified)	42	2	12	365	0.8
CCC(=O)O[C@]1(C(=O)SCCl)CCC2C3CCC4=CC(=O)C=C[C@]4(C)[C@@]3(F)[C@@H](O)C[C@@]21C (stereo partly specified)	20	100	–	916	–
CC(=O)O[C@]1(C(=O)SCF)[C@H](C)CC2C3C[C@H](F)C4=CC(=O)C=C[C@]4(C)[C@@]3(F)[C@@H](O)C[C@@]21C (stereo partly specified)	76	2.9	88	392	3
CCC(=O)O[C@]1(C(=O)SCF)[C@@H](C)CC2C3CCC4=CC(=O)C=C[C@]4(C)[C@H]3[C@@H](O)C[C@@]21C (stereo partly specified)	50	–	44	800	5.1
C=C1CC2C3CCC4=CC(=O)C=C[C@]4(C)[C@@]3(F)[C@@H](O)C[C@]2(C)[C@@]1(OC(=O)CC)C(=O)[Se]CCl (stereo partly specified)	40	2	16	200	–
CCC(=O)O[C@]1(C(=O)SCBr)[C@@H](C)CC2C3CCC4=CC(=O)C=C[C@]4(C)[C@@]3(F)[C@@H](O)C[C@@]21C (stereo partly specified)	–	–	–	254	–
CCC(=O)O[C@]1(C(=O)SCI)[C@@H](C)CC2C3CCC4=CC(=O)C=C[C@]4(C)[C@@]3(F)[C@@H](O)C[C@@]21C (stereo partly specified)	–	–	–	41	–
CCC(=O)O[C@]1(C(=O)SCCl)[C@@H](C)CC2C3CCC4=CC(=O)C=C[C@]4(C)[C@@]3(F)[C@@H](O)C[C@@]21C (stereo partly specified)	41	44	36	1469	0.9
C=C1CC2C3CCC4=CC(=O)C=C[C@]4(C)[C@@]3(F)[C@@H](O)C[C@]2(C)[C@@]1(OC(=O)CC)C(=O)[Se]C (stereo partly specified)	27	–	19	187	<0.2
CCC(=O)O[C@]1(C(=O)SCCl)[C@@H](C)CC2C3CCC4=CC(=O)C=C[C@]4(C)[C@H]3[C@@H](O)C[C@@]21C (stereo partly specified)	27	–	29	295	1.4
C=C1CC2C3CCC4=CC(=O)C=C[C@]4(C)[C@@]3(F)[C@@H](O)C[C@]2(C)[C@@]1(OC(=O)CC)C(=O)SCF (stereo partly specified)	41	44	20	1497	2.5
C=C1CC2C3C[C@H](F)C4=CC(=O)C=C[C@]4(C)[C@@]3(F)[C@@H](O)C[C@]2(C)[C@@]1(OC(=O)CC)C(=O)SCF (stereo partly specified)	197	>100	–	1048	–
CCCC(=O)O[C@]1(C(=O)SCCl)[C@@H](C)CC2C3CCC4=CC(=O)C=C[C@]4(C)[C@@]3(F)[C@@H](O)C[C@@]21C (stereo partly specified)	–	–	–	143	–
CCC(=O)O[C@]1(C(=O)SCF)[C@@H](C)CC2C3CCC4=CC(=O)C=C[C@]4(C)[C@@]3(F)[C@@H](O)C[C@@]21C (stereo partly specified)	89	450	39	1262	13
CCC(=O)O[C@]1(C(=O)SCF)CCC2C3CCC4=CC(=O)C=C[C@]4(C)[C@@]3(F)[C@@H](O)C[C@@]21C (stereo partly specified)	63	149	39	1984	1.5
CCC(=O)O[C@]1(C(=O)SCF)[C@H](C)CC2C3CCC4=CC(=O)C=C[C@]4(C)[C@@]3(F)[C@@H](O)C[C@@]21C (stereo partly specified)	–	–	–	653	–
CCC(=O)O[C@]1(C(=O)SCCl)[C@H](C)CC2C3C[C@H](F)C4=CC(=O)C=C[C@]4(C)[C@@]3(F)[C@@H](O)C[C@@]21C (stereo partly specified)	56	0.04	29	124	<0.02
CC(=O)O[C@]1(C(=O)SCCl)[C@@H](C)CC2C3CCC4=CC(=O)C=C[C@]4(C)[C@@]3(F)[C@@H](O)C[C@@]21C (stereo partly specified)	59	14.7	24	544	0.5
C=C1CC2C3C[C@H](F)C4=CC(=O)C=C[C@]4(C)[C@@]3(F)[C@@H](O)C[C@]2(C)[C@@]1(OC(=O)CC)C(=O)SCCl (stereo partly specified)	108	>100	–	170	–
CCC(=O)O[C@]1(C(=O)SCF)CCC2C3C[C@H](F)C4=CC(=O)C=C[C@]4(C)[C@H]3[C@@H](O)C[C@@]21C (stereo partly specified)	56	>200	97	697	–
CC(=O)O[C@]1(C(=O)SCF)[C@@H](C)CC2C3CCC4=CC(=O)C=C[C@]4(C)[C@@]3(F)[C@@H](O)C[C@@]21C (stereo partly specified)	67	–	40	1388	13.5
CC1(C)O[C@@H]2C[C@H]3[C@@H]4C[C@H](F)C5=CC(=O)C=C[C@]5(C)[C@@]4(F)[C@@H](O)C[C@]3(C)[C@]2(C(=O)CO)O1 [FLUOCINOLONE ACETONIDE]	100	100	100	100	100
CCC(=O)O[C@]1(C(=O)SCF)[C@H](C)C[C@H]2[C@@H]3C[C@H](F)C4=CC(=O)C=C[C@]4(C)[C@@]3(F)[C@@H](O)C[C@@]21C [FLUTICASONE PROPIONATE]	113	1	85	945	1.5
